The source of these data is ChEMBL document CHEMBL5131398, “Novel nucleocapsid protein-targeting phenanthridine inhibitors of SARS-CoV-2” (Eur J Med Chem, 2022).

Structures are written as SMILES.

Tested on in one assay: not listed separately
In words: Binding affinity to N-terminal 6-histidine tagged Severe acute respiratory syndrome coronavirus 2 nucleocapsid protein overexpressed in Escherichia coli BL21 (DE3) assessed as dissociation constant by SPR assay.
Take `CCN1Cc2cc(OC)c(OC)cc2-c2cccc(NCC(F)(F)F)c21`: the Kd turned out to be 10.4 µM. Same read-out and setting: then `CCc1cccc2c1N(C)Cc1cc(OCc3cc(C)nn3C)c(OCc3cc(C)nn3C)cc1-2`, with 10.8 µM.

A further assay has as its system Severe acute respiratory syndrome coronavirus 2. The experiment in a line: Binding affinity to N-terminal 6-histidine tagged Severe acute respiratory syndrome coronavirus 2 nucleocapsid protein overexpressed in Escherichia coli BL21 (DE3) assessed as response unit by SPR assay. In a few lines:
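Single-concentration binding screen: compounds at 200 μM over a surface carrying >10000 RU NPro. 120 s contact, 180 s dissociation, running buffer with 5% DMSO, solvent correction applied. Running buffer served as negative control.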
Turning to `CCc1cccc2c1N(C(=O)CBr)Cc1ccc(OC)cc1-2`, the Activity stood at 22 RU.

Regarding `CCN1Cc2cc(OC)c(OC)cc2-c2cccc(NCC(F)(F)F)c21`, the Activity was 125 RU. On the same count and under the same terms, the value for `CCN1Cc2cc(OC)c(OC)cc2-c2cccc(NC(=O)C(F)(F)F)c21` was 101 RU; that for `COc1ccc2c(c1)CN(C)c1c(C)cccc1-2` was 34.9 RU. On to `COc1cc2cnc3c(C)cccc3c2cc1OC`, for which the Activity was determined as 29.4 RU. On to `CCc1cccc2c1N(C)Cc1cc(OCc3cc(C)nn3C)c(OCc3cc(C)nn3C)cc1-2`, for which the Activity turned out to be 211 RU. On the same count and under the same terms, then `CCC(=O)Nc1cccc2c1N(CC)Cc1cc(OC)c(OC)cc1-2`, with 10.6 RU; and `CCn1c(=O)c2cc(OC)c(OC)cc2c2cccc(NC(=O)CCC(=O)OC)c21`, with 13.1 RU. The same measure, in the same setting: then `COc1cc2c(cc1OC)-c1cccc(C)c1N(C(=O)C(F)(F)F)C2`, with 57.5 RU; and `CCn1c(=O)c2cc(OC)c(OC)cc2c2cccc(N)c21`, with 23.1 RU. As to `CCN1Cc2cc(OC)c(OC)cc2-c2cccc(NC(C)=O)c21`, the Activity came to 14.3 RU. On to `CCc1cccc2c1ncc1ccc(OC)cc12`, for which the Activity was 30.7 RU. The same measure, in the same setting: the value for `CCn1c(=O)c2cc(OC)c(OC)cc2c2cccc(C(=O)O)c21` was 33.5 RU; that for `Cc1cccc2c1N(C)Cc1cc(O)ccc1-2` was 35 RU; that for `CCN1Cc2cc(OC)c(OC)cc2-c2cccc(N)c21` was 145 RU.

With `CCN1Cc2cc(OC)c(OC)cc2-c2cccc(NC(=O)C(C)C)c21`, the Activity was 11.8 RU. On the same count and under the same terms, then `CCn1c(=O)c2cc(OC)c(OC)cc2c2cccc(NC(C)=O)c21`, with 17.7 RU.
